For test [1], the target named is T1, Adenosine receptor A3 (Homo sapiens) (UniProt P0DMS8).
T1 sequence (whole entry): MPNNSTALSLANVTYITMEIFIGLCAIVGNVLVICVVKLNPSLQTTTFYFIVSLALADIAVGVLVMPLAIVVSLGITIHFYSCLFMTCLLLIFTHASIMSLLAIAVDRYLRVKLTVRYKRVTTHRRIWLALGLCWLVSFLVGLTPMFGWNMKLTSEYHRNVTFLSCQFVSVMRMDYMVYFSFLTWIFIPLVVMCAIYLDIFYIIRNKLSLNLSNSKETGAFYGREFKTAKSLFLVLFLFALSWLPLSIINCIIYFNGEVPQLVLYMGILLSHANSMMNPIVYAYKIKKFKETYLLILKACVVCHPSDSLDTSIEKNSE
In words: (§1) Displacement of specific [125 I]AB-MECA binding at human Adenosine A3 receptor expressed in HEK cells. To be noted: HEK293. Type of test: cell-based.

Test [2] has as its target Adenosine receptor A2a (Rattus norvegicus) (UniProt P30543). In words: (§2) Displacement of specific [3H]-CGS- 21680 binding to Adenosine A2A receptor in rat striatal membranes. In kind it is cell membranes. The arrangement: concentration or dose not given beside the values. To be noted: Membrane, concentration not given here. The method, boiled down:
(§3)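 Rat striatal membranes labelled with [3H]CGS 21680 for A2A binding. Adenosine deaminase (3 units/mL) was present during membrane preparation, during a 30 min preincubation at 30 °C, and during radioligand incubation. Competitors were dissolved in DMSO and diluted in buffer (DMSO ≤2%).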

Test [3] concerns the target T2, Adenosine receptor A1 (Rattus norvegicus, UniProt P25099).
T2 sequence (P25099 whole entry): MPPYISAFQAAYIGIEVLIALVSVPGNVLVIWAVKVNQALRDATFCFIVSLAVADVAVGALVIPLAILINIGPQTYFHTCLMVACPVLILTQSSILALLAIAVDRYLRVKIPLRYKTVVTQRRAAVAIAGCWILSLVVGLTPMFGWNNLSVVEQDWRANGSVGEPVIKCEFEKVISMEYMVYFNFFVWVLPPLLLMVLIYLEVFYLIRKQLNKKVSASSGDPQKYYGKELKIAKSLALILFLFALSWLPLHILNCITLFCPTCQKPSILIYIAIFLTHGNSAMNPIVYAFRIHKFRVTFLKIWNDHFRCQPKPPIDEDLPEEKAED
The test is described as follows: Displacement of specific [3H]R-PIA binding to Adenosine A1 receptor in rat brain membranes.

In test [4] the target is T3, Adenosine receptor A3 (Homo sapiens, UniProt P0DMS8).
T3 sequence (P0DMS8 whole entry): T1 sequence (whole entry)
The description is as §1. In kind it is cell-based, HEK293. The method, boiled down: (§4)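 Membranes from HEK-293 cells stably expressing human A3 receptor (clone HS-21a), or from CHO cells stably expressing rat A3 receptor (rat: n = 3-5), in 50 mM Tris, 10 mM Mg2+, 1 mM EDTA, pH 8.0. Membranes at 0.3 mg protein/mL with [125I]AB-MECA at 0.3 nM final. Nonspecific binding defined with R-PIA. Competitors were dissolved in DMSO (≤2% final) and tested at ≥5 concentrations spanning 3 log units. Bound ligand was separated by GF/B filtration with three buffer rinses; Ki was derived.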

Test [5] is filed under the species Rattus norvegicus. In words: Ratio of binding affinities for rat A1 receptor against human A3 receptor, [Ki(rA1) / Ki (hA3)]. The method, boiled down:
(§5)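 Ratio of Ki values from binding assays. For A3, [125I]AB-MECA (final 0.3 nM) bound membranes of HEK-293 cells expressing human A3 (clone HS-21a) or CHO cells expressing rat A3, in Tris/Mg2+/EDTA buffer at pH 8.0. For rat A1, [3H]R-PIA bound cerebral cortex membranes, with adenosine deaminase (3 units/mL) present, including a 30 min preincubation at 30 °C.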

Test [6] has as its target T2, Adenosine receptor A1. The test is described as follows: (§6) Displacement of specific [3H]-CGS- 21680R-PIA binding to Adenosine A1 receptor in rat brain membranes. To be noted: in the assay text read “[3H]R-PIA” for “[3H]-CGS- 21680R-PIA”. Type of test: cell membranes. Put shortly: (§7)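 A1 binding used [3H]R-PIA on rat cerebral cortex membranes. Adenosine deaminase (3 units/mL) was included in membrane preparation, in a 30 min preincubation at 30 °C, and throughout radioligand incubation. Competitors were DMSO stocks diluted in buffer, with DMSO never above 2%.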

In test [7] the target is Adenosine receptor A2a (Rattus norvegicus) (UniProt P30543). Described as §2. In kind it is cell membranes. To be noted: Membrane. Put shortly: as §3
Adenosine receptor A2a (Rattus norvegicus), sequence (P30543 whole entry): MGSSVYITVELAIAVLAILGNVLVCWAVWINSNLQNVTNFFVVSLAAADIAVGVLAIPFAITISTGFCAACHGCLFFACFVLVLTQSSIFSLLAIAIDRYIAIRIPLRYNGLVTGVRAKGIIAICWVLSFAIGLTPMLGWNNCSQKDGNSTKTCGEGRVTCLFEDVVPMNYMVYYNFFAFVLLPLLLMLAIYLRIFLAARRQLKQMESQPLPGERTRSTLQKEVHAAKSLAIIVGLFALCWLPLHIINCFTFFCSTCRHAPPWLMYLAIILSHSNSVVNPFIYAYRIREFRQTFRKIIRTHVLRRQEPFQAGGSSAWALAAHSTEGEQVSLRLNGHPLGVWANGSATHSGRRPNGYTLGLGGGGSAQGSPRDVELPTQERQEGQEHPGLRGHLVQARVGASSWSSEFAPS
Test [8] addresses T1, Adenosine receptor A3 (Homo sapiens). The test is described as follows: Displacement of specific[125 I]AB-MECA binding at human Adenosine A3 receptor expressed in HEK cells at 10 e-4M. In kind it is cell-based. To be noted: HEK293.
For test [9], the species on record is Rattus norvegicus. In words: Ratio of the binding affinities against rat A3 receptor / rat A3 receptor, Ki(rA1) / Ki (rA3). The method, boiled down:
as §5

Test [10] is filed under the species Rattus norvegicus. In words: Ratio of the binding affinities against rat A3 receptor / human A3 receptor, Ki(rA1) / Ki (hA3). The method, boiled down: as §5
For test [11], the target named is T4, Adenosine receptor A3 (Rattus norvegicus, UniProt P28647).
T4 sequence (P28647 whole entry): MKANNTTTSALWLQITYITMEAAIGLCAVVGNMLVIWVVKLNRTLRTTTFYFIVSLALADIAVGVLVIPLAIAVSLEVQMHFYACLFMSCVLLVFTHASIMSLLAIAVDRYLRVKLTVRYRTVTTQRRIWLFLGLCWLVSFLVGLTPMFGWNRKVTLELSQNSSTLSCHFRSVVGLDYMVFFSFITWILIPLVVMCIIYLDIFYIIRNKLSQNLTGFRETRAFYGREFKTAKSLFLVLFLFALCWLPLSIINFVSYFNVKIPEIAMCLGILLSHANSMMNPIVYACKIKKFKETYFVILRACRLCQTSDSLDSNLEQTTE
In words: (§8) Displacement of specific [125I]AB-MECA binding at rat Adenosine A3 receptor stably expressed in CHO cells. Type of test: cell-based.

In test [12] the target is T1, Adenosine receptor A3 (Homo sapiens). The description is as §1. Type of test: cell-based. To be noted: HEK293; concentration not given here. The method, boiled down: as §4
The target in test [13] is Adenosine receptor A2a (Rattus norvegicus, UniProt P30543). The test is described as follows: Inhibition of [3H]-CGS- 21680 binding to Adenosine A2A receptor in rat striatal membranes. Type of test: cell membranes, Membrane.
Adenosine receptor A2a, sequence (P30543 whole entry): as the sequence (P30543 whole entry) above
For test [14], the target named is T5, Adenosine receptor A3 (Rattus norvegicus) (UniProt P28647).
T5 sequence (whole entry): T4 sequence (P28647 whole entry)
The test is described as §8. Type of test: cell-based. The method, boiled down: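 Membranes from CHO cells stably expressing rat A3 receptor (0.3 mg protein/mL) were incubated with [125I]AB-MECA (final 0.3 nM) and test compound in 50 mM Tris, 10 mM Mg2+, 1 mM EDTA, pH 8.0. Compounds were dissolved in DMSO, with DMSO never exceeding 2%. At least five competitor concentrations spanning 3 orders of magnitude were tested. Nonspecific binding was defined with R-PIA. Bound ligand was collected by filtration over GF/B filters; n = 3-5.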

Test [15] addresses T6, Adenosine receptor A1 (Rattus norvegicus) (UniProt P25099).
T6 sequence (whole entry): T2 sequence (P25099 whole entry)
Described as §6. Type of test: cell membranes. To be noted: concentration not given here. Put shortly: as §7

Test [16] addresses Adenosine receptor A2a (Rattus norvegicus) (UniProt P30543). In words: Displacement of specific [3H]-CGS- 21680 binding to Adenosine A2A receptor in rat striatal membranes at 10 e-5M. Type of test: cell membranes. To be noted: Membrane.
For test [17] the target is unchanged. The test is described as follows: Displacement of specific [3H]-CGS- 21680 binding to Adenosine A2A receptor in rat striatal membranes at 10 e-4M. In kind it is cell membranes. To be noted: Membrane.

A value given as a limit tells only on which side of the number the result lay.

A word on the pKi: it is the negative decadic logarithm of the Ki, by convention in mol/L. Usually inhibition stands for how much of the control response was suppressed. Usually Ki stands for a dissociation constant, usually derived from enzyme kinetics or from competition with a known ligand.

With `CCCc1c(C(=O)SCC)c(CCSC(C)=O)nc(-c2ccccc2)c1C(=O)OCC`, the pKi in test [1] came out at 6.71. The same compound showed an inhibition in [2] of 30%. For the same compound, the inhibitory constant (Ki) was 13.2 µM in [3] and 0.193 µM in test [4]. In addition, the Ratio in test [5] was determined as 68.
In turn, `CCOC(=O)c1c(-c2ccccc2)nc(CC)c(C(=O)SCC)c1CCCN1C(=O)c2ccccc2C1=O` yielded an inhibitory constant (Ki) in [6] of 5.24 µM. Besides, the Displacement came to 10% in test [7] and 28% in test [8].
Compound `CCCOC(=O)c1c(-c2ccccc2)nc(CC)c(C(=O)SCCCF)c1CCC` yielded a pKi in test [1] of 7.08. Further, the Ki in test [6] turned out to be 12.6 µM; in [11], 0.156 µM; in [4], 0.0828 µM. For the same compound, in test [7], the Displacement is less than 10%. Moreover, the Ratio was 81 in test [9], 1.9 in [10] and 150 in test [5].
In test [6], `CCCOC(=O)c1c(-c2ccccc2)nc(CC)c2c1CCOC2=O` gave a Ki of 11.2 µM. The inhibition in test [2] is 20%; in test [12] it was less than 10%.
For the compound `CCCOC(=O)c1c(-c2ccccc2)nc(CCF)c(C(=O)SCC)c1CCC`, the Ki in test [6] was found to be 19.8 µM; in test [13], 30.8 µM; in [14], 0.26 µM. For the same compound, the values for the Ratio in test [9] and in [10] were 76 and less than 1, respectively. The inhibition in [12] was found to be 15%.
Consider `CCNC(=O)c1c(C)nc(-c2ccccc2)c(C(=O)OCC)c1CC`, for which the inhibition in test [2], in test [12] and in [15] was less than 10% each time.
`CCCOC(=O)c1c(-c2ccccc2)nc(CC)c(C(=O)SCC)c1CC` registered a negative-log Ki (pKi) in test [1] of 8.08. Moreover, the Displacement in test [16] was 10%. The values for the Ratio in test [9], in [10] and in test [5] were 42, 22 and 820, respectively.
Take `CCCOC(=O)c1c(-c2ccccc2F)nc(CC)c(C(=O)SCC)c1CCC`: the negative-log Ki (pKi) in [1] stood at 7.64. In addition, the Ki in [13] is 8.63 µM; in [3], 13.5 µM; in test [4] it was 0.023 µM. Also, the Ratio in [5] was 590.
As for `CCCCCCSC(=O)c1c(CC)nc(-c2cccc(Cl)c2)c(C(=O)OCCC)c1CC`, the pKi in [1] was determined as 6.66. For the same compound, the Displacement in test [17] came out at 10%. Besides, the results for the Ki in [3] and in test [4] were 113 µM and 0.22 µM, respectively. Further, the Ratio in [5] came out at 510.
Compound `CCOC(=O)c1c(-c2ccccc2)nc(CC)c2c1CCCNC2=O` gave a negative-log Ki (pKi) in test [1] of 5.7. Moreover, the figures for the inhibition constant (Ki) in test [6] and in test [4] were 5.79 µM and 1.99 µM, respectively. The compound also displayed a Displacement in [7] of less than 10%.
Compound `CCCOC(=O)c1c(-c2ccccc2)nc(CC)c(C(=O)SCC(F)(F)F)c1CCC` had a negative-log Ki (pKi) in test [1] of 7.74. Also, the inhibition constant (Ki) was determined as 8.29 µM in [6], 6.14 µM in test [13], 0.495 µM in test [11] and 0.0181 µM in [4]. The Ratio in test [9] was 17; in test [10], 27; in [5], 460.
Turning to `CCCOC(=O)c1c(-c2ccccc2)nc(CC)c(C(=O)SCCOC2CCCCO2)c1CCC` (stereo not drawn), the inhibition in [2] is less than 10%; in [15], 18%. The same compound gave a Ki in test [4] of 0.517 µM.
Regarding `CCCOC(=O)c1c(CCC)c(C(=O)SCC)c(CC)[n+](C)c1-c1ccccc1`, the negative logarithm of the Ki (pKi) in [1] stood at 5.59. Besides, the inhibition in test [2] and in test [15] was less than 10% throughout. Moreover, the Ratio in [9] was greater than 23; in test [10], 2.1; in test [5], greater than 50. This compound displayed a Ki in [11] of 4.26 µM.
In the case of `CCCOC(=O)c1c(-c2ccccc2)nc(CCO)c(C(=O)SCC)c1CCC`, the inhibitory constant (Ki) was found to be 5.94 µM in test [6] and 29.1 µM in test [13]. The inhibition in test [12] is 16%.
